Source: PubChem BioAssay (Broad Institute)
DENV2 CPE – inhibitors of DENV2 cytopathic effect, primary screen, cell-based, plate reader, single concentration. DENV2-infected cells, cytopathic effect rescue. CPE inhibition, % at 9.99 µM. 1.7% of 350,000 active. AID 651640, 2012; in the data active means CPE inhibition above about 20%, passing the limit was not always enough; inconclusive means no clear call, values can overlap the other calls; tested in BHK-21 cells
SIRT5 inh – SIRT5 desuccinylase inhibitors, primary screen, biochemical, fluorescence imaging, single point, set 5 | NAD-dependent protein deacylase sirtuin-5, mitochondrial (Homo sapiens), Q9NXA8 | Purified SirT5, succinyl-peptide AMC, trypsin-coupled fluorescence | inhibition, % at 15 µM | 1.1% of 330,000 active | AID 652115, 2013; in the data active means inhibition above about 15%; inconclusive means no clear call, values can overlap the other calls
Target sequence (Q9NXA8 whole entry, looked up): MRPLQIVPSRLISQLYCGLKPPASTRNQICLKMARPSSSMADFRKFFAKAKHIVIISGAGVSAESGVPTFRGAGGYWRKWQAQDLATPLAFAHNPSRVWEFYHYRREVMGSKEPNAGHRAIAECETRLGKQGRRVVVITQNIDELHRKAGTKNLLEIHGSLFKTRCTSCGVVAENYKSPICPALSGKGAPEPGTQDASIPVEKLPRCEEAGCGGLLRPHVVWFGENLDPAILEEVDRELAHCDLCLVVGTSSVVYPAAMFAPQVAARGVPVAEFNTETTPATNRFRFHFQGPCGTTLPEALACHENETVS
Statin myotox sup – suppressors of statin myotoxicity in C2C12 myotubes, primary screen, cell-based, single point, plate reader | C2C12 myotubes + simvastatin, ATP luminescence, 48 h; scaled: DMSO 0, geranylgeraniol control 100 | rescue of ATP level, % at 7.49 µM | 0.78% of 330,000 active | AID 602340, 2012;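 active means mean ATP rescue above about 67%, or every replicate alone reaching that limit, limit read from the data, passing the limit was not always enough; inconclusive means no clear call, values can overlap the other calls; inactive means mean under the limit and some replicate under it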;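 further: myotubes were challenged with 10 µM simvastatin during compound exposure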
S100A4 MyoIIA – inhibitors of S100A4-myosin IIA peptide binding, primary screen, biochemical, fluorescence polarization, TAMRA-MyoIIA peptide; Protein S100-A4 (Homo sapiens), P26447; inhibition, % at 10.7 µM; 0.14% of 360,000 active;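 active means mean inhibition of at least 70% across replicates, with every replicate also reaching that level; inconclusive means mean inhibition reaches 70% but some replicates fall short; inactive means mean inhibition below 70%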
Target sequence (P26447 whole entry, looked up): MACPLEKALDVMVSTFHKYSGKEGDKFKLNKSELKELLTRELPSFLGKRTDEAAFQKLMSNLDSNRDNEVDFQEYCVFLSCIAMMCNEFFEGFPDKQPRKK
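Material: S100A4 monomer (human). Medium: Calcium-containing HEPES buffer, pH 7.2. Probe or stimulus: labelled myosin peptide probe, 5 nM. Compound dosing: one concentration per compound. Timing: polarization read 5 min after assay mix addition, stable 5–60 min. Benchmarks: DMSO as neutral control, TFP as positive control.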
PGC1a acetyl inh – inhibitors of PGC1a acetylation signal, primary screen, cell-based, U2OS, AlphaScreen, inhibitor mode; AlphaScreen anti-acetyl-lysine; with virally co-expressed GCN5 acetyltransferase; inhibition, % at 15.6 µM; 0.17% of 350,000 active; AID 651687, 2012;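 active means every replicate shows inhibition of at least 40%; inconclusive means mean inhibition at least 40% but some replicate below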
Of the large screens only hits and unclear results are named; the others gave an inactive call; ! = a repeat was not active. Compounds with a hit are over-represented: about 2.9% of the library has one in this group of screens.

COC(=O)C[C@H]1CC[C@@H]2[C@H](COc3ccc(NC(=O)C4CC4)cc3C(=O)N2C)O1	none
CC(C)NC(=O)Nc1cccc2c1O[C@H](CN(C)C(=O)Nc1ccccc1)[C@H](C)CN([C@H](C)CO)C2=O	DENV2 CPE 42.4
Cc1nc2ccccc2n1C(c1cccnc1)c1nc2ccccc2[nH]1 (centres undefined)	DENV2 CPE 38 (no result: SIRT5 inh, Statin myotox sup, PGC1a acetyl inh)
Cc1ccc(S(=O)(=O)Nc2ccc3c(c2)C(=O)N([C@@H](C)CO)C[C@H](C)[C@@H](CN(C)S(=O)(=O)c2c(C)noc2C)OCCCC[C@H](C)O3)cc1	none (no result: Statin myotox sup)
O=C(NCCCCNC(=O)c1cccnc1Cl)c1cccnc1Cl	DENV2 CPE 69 (no result: Statin myotox sup, PGC1a acetyl inh)
CO[C@@H]1CN(C)C(=O)c2cc(NC(=O)CC(F)(F)F)ccc2OC[C@@H](C)N(CC2CC2)C[C@H]1C	none (no result: SIRT5 inh, Statin myotox sup)
C[C@@H]1CCCCO[C@@H](CN(C)C(=O)Nc2ccc(C(F)(F)F)cc2)[C@H](C)CN([C@H](C)CO)C(=O)c2cc(NC(=O)NC3CCCCC3)ccc2O1	none (no result: Statin myotox sup)
COc1ccc(S(=O)(=O)N(CCCN2CCOCC2)Cc2ccc(OC)c(OC)c2)cc1	Statin myotox sup 94 (no result: DENV2 CPE, SIRT5 inh, S100A4 MyoIIA)
CO[C@H]1CN(C)C(=O)c2cc(NC(=O)C3CCC3)ccc2OC[C@H](C)N(Cc2ccncc2)C[C@H]1C	none
COc1ccc(NC(=O)Nc2cccc3c2O[C@@H](CN(C)S(=O)(=O)c2ccccc2)[C@@H](C)CN([C@H](C)CO)C3=O)cc1	none
O=C(COc1ccccc1F)NCCc1ccc2c(c1)OCCO2	Statin myotox sup 125.7
C/C=C/c1ccc([C@H]2[C@@H](CO)N(CC3CCCC3)C23CN(C(=O)CC)C3)cc1	DENV2 CPE 28.8 (no result: Statin myotox sup)
Cc1ccc(NC(=O)N2CCN(C(=O)c3ccco3)CC2)cc1Cl	DENV2 CPE 38.5
O=C(O)C1Nc2c(Cl)cc(Cl)c(Cl)c2C2C=CCC12 (centres undefined)	SIRT5 inh 22
Cc1cn(CC(=O)NCCCc2ccccc2)c(=O)[nH]c1=O	none (no result: PGC1a acetyl inh)
COc1ccc(NC(=O)Cc2ccccc2)cn1	none (no result: PGC1a acetyl inh)
C/C=C/c1ccc2c(c1)O[C@H](CN(C)CC1CC1)[C@H](C)CN([C@H](C)CO)S2(=O)=O	none (no result: DENV2 CPE, SIRT5 inh, S100A4 MyoIIA)
CC(C)NC(=O)N[C@H]1CC[C@@H](CCNC(=O)C2CCC2)O[C@H]1CO	none
Cc1noc(C)c1S(=O)(=O)Nc1ccc2c(c1)CC(=O)N([C@H](C)CO)C[C@@H](C)[C@H](CN(C)Cc1ccc(Cl)c(Cl)c1)O2	Statin myotox sup 86.5
Oc1ccc(-c2nccc(-c3ccc(Cl)cc3)n2)cc1	none (no result: Statin myotox sup)
O=C(C1=C(O)C(=O)N(CCN2CCOCC2)C1c1ccc(F)cc1)c1cc2ccccc2o1 (centres undefined)	none
COc1cccc(-c2ccc(C3[C@H]4CNC[C@@H]3N4Cc3cc(F)ccc3F)cc2)c1 (some centres undefined)	none (no result: Statin myotox sup, PGC1a acetyl inh)
O=c1oc2ccccc2c(Nc2ccccc2O)c1[N+](=O)[O-]	SIRT5 inh 16.9 (no result: Statin myotox sup)
C[C@@H]1CCCCO[C@@H](CN(C)S(=O)(=O)c2cccs2)[C@H](C)CN([C@@H](C)CO)C(=O)c2cc(NC(=O)Nc3ccc4c(c3)OCO4)ccc2O1	none (no result: Statin myotox sup)
C[C@@H]1CCCCO[C@H](CN(C)C(=O)NC2CCCCC2)[C@H](C)CN([C@@H](C)CO)C(=O)c2cc(NC(=O)Nc3ccc(C(F)(F)F)cc3)ccc2O1	DENV2 CPE 64 (no result: Statin myotox sup)
CC(=O)N(C)C[C@H]1Oc2ncc(-c3ccccc3C)cc2C(=O)N([C@H](C)CO)C[C@@H]1C	none
CC(C)NC(=O)N(C)C[C@@H]1Oc2ccc(NC(=O)Cc3cn(C)c4ccccc34)cc2C(=O)N([C@@H](C)CO)C[C@H]1C	DENV2 CPE 79.8
NC(=O)/C(=C\c1ccco1)NC(=O)c1ccco1	DENV2 CPE inconclusive (no result: SIRT5 inh, PGC1a acetyl inh)
C/C=C/c1ccc2c(c1)O[C@H](CN(C)C(C)=O)[C@H](C)CN([C@@H](C)CO)S2(=O)=O	DENV2 CPE 45.5
Cc1c(Cl)cccc1NC(=O)CNC(=O)C1CC(=O)N(C2CCCC2)C1 (centres undefined)	DENV2 CPE 88
CCN1C[C@@H]2[C@@H]3C(=O)N(C)C(=O)[C@@H]3[C@](CC)(C(=O)OC)N2C1=NC	none
Cc1nn(C)cc1NC(=O)C[C@@H]1CC[C@@H]2[C@@H](COc3ccc(NC(=O)C4CCOCC4)cc3C(=O)N2C)O1	none (no result: PGC1a acetyl inh)
Cc1ccn2c(NC3CCCCC3)c(-c3cccc(SC4CCCCC4)c3)nc2c1	DENV2 CPE inconclusive (no result: PGC1a acetyl inh)
Cc1ccc(-c2n[nH]c(=S)n2/N=C/c2cccn2C)cc1	PGC1a acetyl inh 50.0 (no result: DENV2 CPE, SIRT5 inh, Statin myotox sup, S100A4 MyoIIA)
C[C@H]1CCCCO[C@H](CN(C)C(=O)CCCN(C)C)[C@@H](C)CN([C@@H](C)CO)C(=O)c2cc(NC(=O)c3ccccc3)ccc2O1	DENV2 CPE 53
COc1ccc(-c2ccc3c(c2)O[C@H](CN(C)Cc2cccnc2)[C@@H](C)CN([C@H](C)CO)S3(=O)=O)cc1	S100A4 MyoIIA 108
C#CCNC(=O)C[C@@H]1C[C@@]2(C(=O)OC)CCCCC=C2N(Cc2cccc3ccccc23)C1=O	DENV2 CPE 90 (no result: Statin myotox sup, PGC1a acetyl inh)
OC[C@@H]1[C@H](c2ccc(-c3ccc(F)cc3)cc2)[C@@H]2CN(Cc3ccncc3)CCCCN12	DENV2 CPE 38.0
O=C(c1cccc(F)c1)N1CC2(C1)[C@@H](c1ccccc1)[C@@H](CO)N2Cc1ccccn1	none (no result: Statin myotox sup)
O=C(NCC1CC1)c1onc(CSc2ccc(F)c(F)c2)c1C(=O)NCC1CC1	DENV2 CPE 64 (no result: PGC1a acetyl inh)
Cc1ccc(-c2csc(C(C)(O)c3ccc(F)c(F)c3)n2)cc1C (centres undefined)	none
Cc1ccc(CNC(=O)CCc2ccc(S(=O)(=O)NCC(C)C)cc2)cc1	SIRT5 inh 29 (no result: Statin myotox sup, PGC1a acetyl inh)
C[C@@H]1CN([C@H](C)CO)S(=O)(=O)c2ccc(C3=CCCC3)cc2O[C@@H]1CN(C)C(=O)c1ccncc1	none
O=C(C[C@H]1CC[C@H]2[C@@H](COC[C@@H](O)CN2C(=O)c2ccccc2F)O1)NCc1ccc(F)cc1	none
CCS(=O)(=O)N1CCC(C(=O)NCCCN2CCC(Cc3ccccc3)CC2)CC1	none (no result: DENV2 CPE, SIRT5 inh, S100A4 MyoIIA)
CCCCCN(C(=O)CCc1cn(CCCCC)c2ccccc12)c1ccc(N(C)c2ccccn2)cc1	none (no result: SIRT5 inh, Statin myotox sup, PGC1a acetyl inh)
C[C@H](CO)N1C[C@H](C)[C@@H](CN(C)C(=O)Cc2ccccc2)OCCCC[C@H](C)Oc2ccc(NS(=O)(=O)c3ccc(Cl)cc3)cc2C1=O	none (no result: Statin myotox sup)
